The values that follow come from ChEMBL document CHEMBL4680130, “Substituted 4-phenylthiazoles: Development of potent and selective A, A and dual A/A adenosine receptor antagonists” (Eur J Med Chem, 2020).

Test [1] concerns the target T1, Adenosine receptor A2b (Rattus norvegicus) (UniProt P29276).
T1 sequence (whole entry): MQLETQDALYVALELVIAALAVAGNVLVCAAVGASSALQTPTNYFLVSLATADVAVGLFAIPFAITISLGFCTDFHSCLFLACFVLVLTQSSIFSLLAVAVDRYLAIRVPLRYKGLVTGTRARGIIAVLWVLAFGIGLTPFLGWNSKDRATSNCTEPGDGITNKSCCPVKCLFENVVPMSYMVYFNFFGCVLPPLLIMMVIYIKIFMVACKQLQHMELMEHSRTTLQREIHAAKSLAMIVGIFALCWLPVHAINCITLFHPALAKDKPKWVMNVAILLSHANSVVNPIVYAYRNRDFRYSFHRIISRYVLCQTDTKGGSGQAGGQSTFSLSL
In words: Displacement of [3H]PSB-603 from rat adenosine receptor A2B expressed in CHO cell membranes at 0.1 uM incubated for 75 mins by radioligand competition assay relative to control. The following applies: Cell membrane. Put shortly:
(§1)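 CHO membranes expressing human or rat A2B, [3H]PSB-603 0.3 nM. Nonspecific binding defined by 10 µM DPCPX. Preincubated 20 min with adenosine deaminase, then 75 min at rt in Tris-HCl pH 7.4 with 2.5% DMSO. Filters washed with ice-cold 50 mM Tris-HCl containing 0.1% BSA; scintillation counting.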
In general terms: In a radioligand displacement assay an active substance lowers the binding of a labelled ligand.

Test [2] addresses T2, Adenosine receptor A3 (Rattus norvegicus, UniProt P28647).
T2 sequence (P28647 whole entry): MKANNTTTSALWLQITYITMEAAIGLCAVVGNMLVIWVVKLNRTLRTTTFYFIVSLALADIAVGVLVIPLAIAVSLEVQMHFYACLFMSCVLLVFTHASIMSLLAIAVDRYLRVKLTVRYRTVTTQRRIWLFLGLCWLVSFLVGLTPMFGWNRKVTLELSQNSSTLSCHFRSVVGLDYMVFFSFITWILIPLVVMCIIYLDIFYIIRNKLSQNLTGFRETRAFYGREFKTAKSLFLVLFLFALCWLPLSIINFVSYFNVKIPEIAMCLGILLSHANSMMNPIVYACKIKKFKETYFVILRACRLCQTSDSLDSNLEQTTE
In words: Displacement of [3H]NECA from rat adenosine receptor A3 expressed in CHO cell membranes incubated for 60 mins by radioligand competition assay. Also noted: species or system Cell membrane.

Another test addresses Adenosine receptor A2a (Rattus norvegicus, UniProt P30543). In words: Displacement of [3H]MSX2 from adenosine receptor A2A in rat brain striatum membranes incubated for 30 mins by radioligand competition assay. It is filed as cell membranes, Cell membrane.
A further test deals with T3, Adenosine receptor A1 (Rattus norvegicus, UniProt P25099).
T3 sequence (P25099 whole entry): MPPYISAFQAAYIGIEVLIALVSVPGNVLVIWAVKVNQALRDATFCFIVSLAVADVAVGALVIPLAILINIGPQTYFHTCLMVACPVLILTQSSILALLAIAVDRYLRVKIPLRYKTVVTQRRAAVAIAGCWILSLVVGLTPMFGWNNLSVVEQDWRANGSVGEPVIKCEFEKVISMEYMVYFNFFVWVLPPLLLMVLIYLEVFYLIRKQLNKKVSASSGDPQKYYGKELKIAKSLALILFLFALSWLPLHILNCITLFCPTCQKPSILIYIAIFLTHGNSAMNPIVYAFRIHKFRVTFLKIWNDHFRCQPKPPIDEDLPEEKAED
In words: Displacement of [3H]DPCPX from rat brain cortical membrane A1AR in presence of 100 uM of GTP by scintillation counting analysis. Format: cell membranes, Cortex, Cell membrane.

Test [3] concerns the target Adenosine receptor A2a (Rattus norvegicus) (UniProt P30543). Put plainly: Displacement of [3H]MSX2 from adenosine receptor A2A in rat brain striatum membranes at 0.1 uM incubated for 30 mins by radioligand competition assay relative to control. The conditions noted are these: Cell membrane. Put shortly: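 A2A binding, [3H]MSX-2 1.0 nM. Membranes: rat brain striatum, or HEK293 cells expressing human A2A. Adenosine deaminase preincubation 20 min, then 30 min at rt in 50 mM Tris-HCl pH 7.4 with 2.5% DMSO. Nonspecific binding defined by 50 µM NECA. GF/B filtration, scintillation counting. Single-concentration percent inhibition, ≥3 experiments in duplicate or triplicate.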

Test [4] concerns the target T4, Adenosine receptor A3 (Rattus norvegicus) (UniProt P28647).
T4 sequence (whole entry): T2 sequence (P28647 whole entry)
In words: Displacement of [3H]NECA from rat adenosine receptor A3 expressed in CHO cell membranes at 0.1 uM incubated for 60 mins by radioligand competition assay relative to control. The conditions noted are these: Cell membrane. An outline of the steps:
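CHO membranes expressing rat A3, [3H]NECA 10 nM. Nonspecific binding defined by 100 µM R-PIA. Preincubated 20 min with adenosine deaminase, then 60 min at rt in 50 mM Tris-HCl pH 7.4 with 2.5% DMSO. GF/B filtration, scintillation counting.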

Test [5] has as its target T5, Adenosine receptor A2b (Homo sapiens, UniProt P29275).
T5 sequence (P29275 whole entry): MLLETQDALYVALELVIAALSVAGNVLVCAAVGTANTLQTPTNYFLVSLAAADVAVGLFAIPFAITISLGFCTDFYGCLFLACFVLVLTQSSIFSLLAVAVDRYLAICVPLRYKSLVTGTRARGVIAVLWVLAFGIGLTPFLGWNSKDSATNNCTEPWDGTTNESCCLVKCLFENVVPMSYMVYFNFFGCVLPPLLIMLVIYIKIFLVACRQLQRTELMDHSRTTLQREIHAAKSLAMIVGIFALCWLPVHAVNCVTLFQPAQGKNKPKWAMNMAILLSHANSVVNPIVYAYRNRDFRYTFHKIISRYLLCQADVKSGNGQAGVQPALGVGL
Put plainly: Displacement of [3H]PSB-603 from human adenosine receptor A2B expressed in CHO cell membranes incubated for 75 mins by radioligand competition assay. More on the design: species or system Cell membrane.

For test [6], the target named is T6, Adenosine receptor A3 (Homo sapiens, UniProt P0DMS8).
T6 sequence (P0DMS8 whole entry): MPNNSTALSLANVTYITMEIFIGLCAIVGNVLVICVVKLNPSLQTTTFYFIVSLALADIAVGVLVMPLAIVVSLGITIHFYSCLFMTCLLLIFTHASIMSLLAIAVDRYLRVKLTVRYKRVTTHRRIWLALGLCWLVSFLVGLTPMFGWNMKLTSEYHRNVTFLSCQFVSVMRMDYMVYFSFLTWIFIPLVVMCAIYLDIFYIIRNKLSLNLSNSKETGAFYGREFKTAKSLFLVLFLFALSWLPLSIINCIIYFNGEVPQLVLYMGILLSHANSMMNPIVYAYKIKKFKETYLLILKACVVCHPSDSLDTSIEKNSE
In words: Displacement of [3H]PSB-11 from human adenosine receptor A3 expressed in CHO cell membranes incubated for 60 mins by radioligand competition assay. More on the design: species or system Cell membrane.

Test [7] has as its target T7, Adenosine receptor A2b (Rattus norvegicus, UniProt P29276).
T7 sequence (P29276 whole entry): T1 sequence (whole entry)
In words: Displacement of [3H]PSB-603 from rat adenosine receptor A2B expressed in CHO cell membranes incubated for 75 mins by radioligand competition assay. More on the design: species or system Cell membrane. Put shortly:
as §1

In test [8] the target is T8, Adenosine receptor A3 (Homo sapiens) (UniProt P0DMS8).
T8 sequence (whole entry): T6 sequence (P0DMS8 whole entry)
Put plainly: Displacement of [3H]PSB-11 from human adenosine receptor A3 expressed in CHO cell membranes at 0.1 uM incubated for 60 mins by radioligand competition assay. The following applies: Cell membrane, filed as antagonist, dose 0.1 µM. An outline of the steps:
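CHO membranes expressing human A3, [3H]PSB-11 0.5 nM. Nonspecific binding defined by 100 µM R-PIA. Adenosine deaminase preincubation 20 min, then 60 min at rt in 50 mM Tris-HCl pH 7.4 with 2.5% DMSO. Filtered on GF/B, scintillation counted.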

Chain of Adenosine receptor A2a (P30543 whole entry): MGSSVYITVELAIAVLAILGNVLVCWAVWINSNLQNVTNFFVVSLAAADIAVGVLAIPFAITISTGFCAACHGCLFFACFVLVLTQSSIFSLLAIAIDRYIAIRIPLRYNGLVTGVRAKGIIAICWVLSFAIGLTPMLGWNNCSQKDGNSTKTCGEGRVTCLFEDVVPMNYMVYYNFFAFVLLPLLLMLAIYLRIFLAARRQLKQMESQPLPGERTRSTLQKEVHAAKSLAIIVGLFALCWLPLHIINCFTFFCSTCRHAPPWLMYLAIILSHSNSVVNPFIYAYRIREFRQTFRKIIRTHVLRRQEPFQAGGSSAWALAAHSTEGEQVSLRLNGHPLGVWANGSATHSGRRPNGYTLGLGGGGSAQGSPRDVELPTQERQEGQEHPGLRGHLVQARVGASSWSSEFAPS
Chain of Adenosine receptor A2a (Rattus norvegicus) (P30543 whole entry): as above

Take `COc1ccc(C(=O)Nc2nc(-c3ccccc3)c(C(=O)c3ccc(C)cc3)s2)cc1`: the inhibition was 7% in test [1], 15% in test [3], 13% in test [4] and 45% in test [8]. In addition, the Ki at Adenosine receptor A3 [2] was over 10000 nM; at Adenosine receptor A2a, over 1000 nM; on Adenosine receptor A2b [5] it was over 100 nM; on Adenosine receptor A3 [6], over 1000 nM; at Adenosine receptor A2b [7] it was over 100 nM. For the same compound, the IC50 at Adenosine receptor A1 stood at 0.0763 nM.

The term inhibition denotes the change of the read-out against control, counted positive when it falls. As a reminder, the Ki is a dissociation constant, usually derived from enzyme kinetics or from competition with a known ligand. Lower therefore signals tighter binding. The term IC50 denotes the point on the concentration scale where inhibition reaches its midpoint.
